Common to all, as to format: functional, cell-based
One experiment relates to HL-60. As to the kind of experiment: Cytotoxicity against human HL60 cells incubated for 3 days by CellTiter-Glo luminescent assay. The note with it: HL-60, 72 h. Put shortly: (§1)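 CellTiter-Glo viability read-out on leukemia cell lines. IC50 reported as the average of triplicates.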
A general note: Cellular ATP, detected with luciferase, serves as a proxy for viable cell number.

Another experiment has as its system KG-1. As to the kind of experiment: Cytotoxicity against human KG1 cells incubated for 3 days by CellTiter-Glo luminescent assay. The note with it: KG-1, 72 h. Put shortly: as §1
The next experiment has as its system Jurkat. As to the kind of experiment: Cytotoxicity against human Jurkat cells incubated for 3 days by CellTiter-Glo luminescent assay. To be noted: 72 h. Put shortly: as §1
The test system of the next experiment is NALM-6. As to the kind of experiment: Cytotoxicity against human NALM6 cells incubated for 3 days by CellTiter-Glo luminescent assay. To be noted: NALM-6, 72 h. Put shortly:
as §1

These results are taken from ChEMBL document CHEMBL4385626, “SAR optimization studies on modified salicylamides as a potential treatment for acute myeloid leukemia through inhibition of the CREB pathway” (Bioorg Med Chem Lett, 2019).

As a reminder, the IC50 is the point on the concentration scale where inhibition reaches its midpoint.

Take `O=C(Nc1ccc(C(F)(F)F)c(Cl)c1)c1cc(Cl)ccc1O`: the half-maximal inhibitory concentration (IC50) in the experiment with HL-60 came out at 460 nM; in the experiment on KG-1, 450 nM; in the experiment with Jurkat, 690 nM; in the experiment with NALM-6 it was 1220 nM.
With `Cc1ccc(C(=O)Nc2ccc(C#N)cc2)c(O)c1`, the results for the IC50 in the experiment with HL-60 and in the experiment with KG-1 were 2420 nM and 2560 nM, respectively.
In the case of `O=C(Nc1ccc(C(F)(F)F)cc1)c1cc(F)ccc1O`, the half-maximal inhibitory concentration (IC50) in the experiment with HL-60 was found to be 490 nM; with KG-1, 1700 nM; in the experiment with Jurkat, 580 nM; in the experiment on NALM-6 it was 2090 nM.
Turning to `N#Cc1ccc(NC(=O)c2ccc(Cl)cc2O)cc1`, the results for the IC50 in the experiment with HL-60 and in the experiment on KG-1 were 1300 nM and 1920 nM, respectively.
For `O=C(Nc1cc(C(F)(F)F)cc(C(F)(F)F)c1)c1cc(Br)c(F)cc1O`, the half-inhibitory concentration (IC50) in the experiment on HL-60 was 250 nM; in the experiment on KG-1 it was 510 nM; in the experiment with Jurkat it was 700 nM; in the experiment with NALM-6, 950 nM.
For `N#Cc1ccc(NS(=O)(=O)c2cc(F)ccc2O)cc1`, the IC50 in the experiment on HL-60 and in the experiment with KG-1 was more than 10000 nM in each case.
For `COc1cc2ccccc2cc1C(=O)Nc1ccc(C#N)cc1`, the IC50 with HL-60 and with KG-1 was more than 10000 nM in each case.
For `N#Cc1ccc(NC(=O)c2cccc(Br)c2O)cc1`, the IC50 turned out to be 2910 nM in the experiment with HL-60 and 3260 nM in the experiment on KG-1.
The matching figures for `N#Cc1ccc(NC(=O)c2ccc[nH]c2=O)cc1`: more than 10000 nM and more than 10000 nM.
With `N#Cc1cc(Cl)ccc1NC(=O)c1ccc2cccnc2c1O`, the IC50 worked out at 790 nM in the experiment on HL-60, 3540 nM in the experiment on KG-1, 170 nM in the experiment on Jurkat and 280 nM in the experiment on NALM-6.
`N#Cc1ccc(NC(=O)c2cc(Cc3ccccc3)ccc2O)cc1`: the results for the half-inhibitory concentration (IC50) with HL-60 and in the experiment on KG-1 were 1740 nM and 1930 nM, respectively.
As to `CC(=O)Oc1cc2ccccc2cc1C(=O)Nc1ccc(C#N)cc1`, the IC50 with HL-60 came to 1690 nM; with KG-1 it was 1700 nM.
For `N#Cc1ccc(NC(=O)c2ccccc2O)cc1`, the IC50 in the experiment with HL-60 was found to be 4620 nM; with KG-1, 5370 nM.
As to `O=C(Nc1cc(Cl)cc(Cl)c1)c1cc(F)ccc1O`, the IC50 with HL-60 is 600 nM; in the experiment on KG-1 it was 780 nM; in the experiment on Jurkat it was 710 nM; in the experiment with NALM-6 it was 1440 nM.
Take `N#Cc1ccc(NC(=O)c2cccc(F)c2O)cc1`: the IC50 with HL-60 was determined as 5390 nM; in the experiment on KG-1 it was 9690 nM.
As to `N#Cc1ccc(NC(=O)c2ccc3cccnc3c2O)c(F)c1`, the IC50 is 730 nM with HL-60, 3260 nM in the experiment with KG-1, 420 nM in the experiment with Jurkat and 370 nM in the experiment with NALM-6.
The matching figures for `O=C(Nc1ccc(Cl)cc1)c1ccc2cccnc2c1O`: 630 nM, 3300 nM, 510 nM and 380 nM.
The matching figures for `O=C(Nc1ccc(C(F)(F)F)cc1)c1ccc2cccnc2c1O`: 680 nM, 3510 nM, 550 nM and 380 nM.
Turning to `O=C(Nc1cc(C(F)(F)F)cc(C(F)(F)F)c1)c1ccc(Br)cc1O`, the 50% inhibitory concentration (IC50) in the experiment on HL-60 was found to be 270 nM; with KG-1 it was 830 nM; in the experiment with Jurkat, 930 nM; in the experiment on NALM-6, 1200 nM.
The matching figures for `O=C(Nc1ccc(C(F)(F)F)cc1)c1cc(Cl)ccc1O`: 510 nM, 740 nM, 710 nM and 1210 nM.
The matching figures for `O=C(Nc1ccc(Cl)cc1Cl)c1ccc2cccnc2c1O`: 610 nM, 3560 nM, 430 nM and 450 nM.
Take `N#Cc1ccc(NC(=O)c2cc(F)ccc2O)cc1`: the IC50 with HL-60 stood at 1420 nM; in the experiment on KG-1, 2670 nM.
`O=C(Nc1ccc(C(F)(F)F)cc1)c1cc(Br)c(-c2ccccc2)cc1O`: the IC50 with HL-60 was determined as 540 nM; in the experiment with KG-1 it was 400 nM; with Jurkat, 740 nM; with NALM-6, 1000 nM.
On to `O=C(Nc1ccc(Cl)cc1Cl)c1cc(F)ccc1O`, for which the IC50 in the experiment on HL-60 was 890 nM; in the experiment on KG-1, 850 nM; in the experiment with Jurkat, 880 nM; in the experiment on NALM-6, 1620 nM.
Regarding `O=C(Nc1cc(C(F)(F)F)cc(C(F)(F)F)c1)c1cc(Cl)c(F)cc1O`, the IC50 amounted to 430 nM with HL-60, 470 nM with KG-1, 730 nM with Jurkat and 2130 nM with NALM-6.
The matching figures for `O=C(Nc1cc(F)cc(F)c1)c1ccc2cccnc2c1O`: 510 nM, 3340 nM, 430 nM and 310 nM.
For `O=C(Nc1ccc(OC(F)(F)F)cc1)c1cc(F)ccc1O`, the IC50 in the experiment with HL-60 came to 850 nM; in the experiment with KG-1 it was 780 nM; in the experiment on Jurkat it was 810 nM; in the experiment on NALM-6 it was 1210 nM.
On to `N#Cc1ccc(NC(=O)c2ccc(C(F)(F)F)cc2O)cc1`, for which the IC50 in the experiment on HL-60 is 1030 nM; in the experiment with KG-1 it was 1440 nM.
The matching figures for `N#Cc1ccc(NC(=O)c2c(O)cccc2F)cc1`: more than 10000 nM and more than 10000 nM.
The matching figures for `N#Cc1ccc(NC(=O)c2cc(Br)c(-c3ccccc3)cc2O)cc1`: 700 nM and 850 nM.
The matching figures for `N#Cc1ccc(NC(=O)c2ccc(Br)cc2O)cc1`: 1210 nM and 1450 nM.
As to `N#Cc1ccc(NC(=O)c2c(O)ccc3ccccc23)cc1`, the IC50 in the experiment on HL-60 is 4430 nM; in the experiment with KG-1, 3760 nM.
In the case of `Cc1cccc(C(=O)Nc2ccc(C#N)cc2)c1O`, the figures for the half-inhibitory concentration (IC50) in the experiment with HL-60 and with KG-1 were more than 10000 nM and 8980 nM, respectively.
For the compound `N#Cc1ccc(NC(=O)c2ccc(Br)cc2O)c(Cl)c1`, the half-inhibitory concentration (IC50) came out at 730 nM in the experiment with HL-60, 790 nM with KG-1, 750 nM with Jurkat and 1860 nM in the experiment on NALM-6.
Take `CN(C(=O)c1cc(F)ccc1O)c1ccc(C#N)cc1`: the IC50 in the experiment with HL-60 and in the experiment with KG-1 was more than 10000 nM throughout.
As for `O=C(Nc1ccc(C(F)(F)F)cc1)c1cc(Cl)c(-c2ccccc2)cc1O`, the IC50 in the experiment with HL-60 stood at 490 nM; in the experiment with KG-1, 770 nM; in the experiment on Jurkat it was 1160 nM; with NALM-6, 800 nM.
`N#Cc1ccc(NC(=O)c2ccc(F)cc2O)cc1`: the half-maximal inhibitory concentration (IC50) in the experiment on HL-60 was 1380 nM; in the experiment with KG-1, 3150 nM.
In the case of `N#Cc1ccc(NC(=O)c2cc(Cl)c(-c3ccccc3)cc2O)cc1`, the IC50 with HL-60 was determined as 520 nM; in the experiment with KG-1 it was 480 nM.
In the case of `O=C(Nc1ccc(Cl)c(Br)c1)c1cc(Cl)ccc1O`, the half-maximal inhibitory concentration (IC50) in the experiment with HL-60 was 780 nM; in the experiment with KG-1, 680 nM; with Jurkat it was 1350 nM; in the experiment on NALM-6 it was 3070 nM.
The matching figures for `O=C(Nc1cccc(C(F)(F)F)c1)c1cc(F)ccc1O`: 970 nM, 1010 nM, 840 nM and 1800 nM.
As for `O=C(Nc1ccc(OC(F)(F)F)c(Cl)c1)c1cc(Cl)ccc1O`, the concentration for half-maximal inhibition (IC50) in the experiment with HL-60 turned out to be 450 nM; in the experiment with KG-1 it was 460 nM; with Jurkat, 840 nM; with NALM-6, 1050 nM.
Regarding `N#Cc1ccc(NC(=O)c2cc(-c3ccncc3)ccc2O)cc1`, the IC50 in the experiment on HL-60 amounted to 5410 nM; in the experiment on KG-1 it was 7990 nM.
The matching figures for `CS(=O)(=O)Nc1ccc(Cl)cc1C(=O)Nc1ccc(C#N)cc1`: more than 10000 nM and more than 10000 nM.
As for `O=C(Nc1ccc(OC(F)(F)F)c(Cl)c1)c1cc(F)ccc1O`, the concentration for half-maximal inhibition (IC50) came out at 550 nM with HL-60, 370 nM in the experiment with KG-1, 700 nM with Jurkat and 1000 nM in the experiment with NALM-6.
In the case of `COc1cccc(C(=O)Nc2ccc(C#N)cc2)c1O`, the concentration for half-maximal inhibition (IC50) in the experiment on HL-60 and in the experiment with KG-1 was more than 10000 nM each time.
With `N#Cc1ccc(NC(=O)c2cc(Br)c3cccnc3c2O)cc1`, the IC50 in the experiment on HL-60 is 330 nM; with Jurkat it was 230 nM; with NALM-6, 210 nM.
As for `O=C(Nc1ccc(Br)c(Cl)c1)c1cc(F)ccc1O`, the IC50 in the experiment with HL-60 was found to be 600 nM; with KG-1, 670 nM; in the experiment on Jurkat, 860 nM; with NALM-6 it was 1250 nM.
On to `Cc1cccc(O)c1C(=O)Nc1ccc(C#N)cc1`, for which the concentration for half-maximal inhibition (IC50) in the experiment on HL-60 amounted to 6860 nM; in the experiment with KG-1 it was 7940 nM.
The matching figures for `N#Cc1ccc(NC(=O)c2ccc(-c3ccncc3)cc2O)cc1`: 7090 nM and 8840 nM.
The matching figures for `N#Cc1ccc(NC(=O)c2ccc(-c3ccccc3)cc2O)cc1`: 700 nM and 410 nM.
On to `O=C(Nc1ccccc1)c1cc(F)ccc1O`, for which the IC50 in the experiment with HL-60 and in the experiment on KG-1 was more than 10000 nM in each case.
For `N#Cc1ccc(CC(=O)c2cc(F)ccc2O)cc1`, the IC50 in the experiment on HL-60 and in the experiment with KG-1 was more than 10000 nM each time.
Take `N#Cc1ccc(NC(=O)c2cc(-c3cccnc3)ccc2O)cc1`: the IC50 was 7960 nM in the experiment with HL-60 and 8330 nM in the experiment on KG-1.
As to `N#Cc1ccc(NC(=O)c2cccc3cc[nH]c23)cc1`, the IC50 in the experiment with HL-60 and in the experiment on KG-1 was more than 10000 nM in each case.
As for `N#Cc1cccc(NC(=O)c2cc(F)ccc2O)c1`, the IC50 with HL-60 was found to be 7750 nM; in the experiment on KG-1, 9100 nM.
The matching figures for `N#Cc1ccc(NC(=O)c2ccc(-c3cccnc3)cc2O)cc1`: 6660 nM and 7940 nM.
The matching figures for `N#Cc1ccc2nc(-c3ccccc3O)[nH]c2c1`: more than 10000 nM and more than 10000 nM.
`N#Cc1ccc(NC(=O)c2ccc3ccccc3c2O)cc1`: the values for the concentration for half-maximal inhibition (IC50) in the experiment on HL-60 and in the experiment on KG-1 were 3410 nM and 2720 nM, respectively.
In the case of `N#Cc1ccc(NC(=O)c2cc(-c3ccccc3)ccc2O)cc1`, the concentration for half-maximal inhibition (IC50) amounted to 1350 nM in the experiment with HL-60 and 1300 nM in the experiment with KG-1.
The matching figures for `Cc1ccc(O)c(C(=O)Nc2ccc(C#N)cc2)c1`: 3920 nM and 3370 nM.
The matching figures for `N#Cc1ccc(Nc2n[nH]c3ccccc23)cc1`: more than 10000 nM and more than 10000 nM.
Regarding `N#Cc1ccc(NC(=O)c2cc(C(F)(F)F)ccc2O)cc1`, the values for the half-maximal inhibitory concentration (IC50) with HL-60 and with KG-1 were 3120 nM and 4810 nM, respectively.
The matching figures for `COc1ccc(C(=O)Nc2ccc(C#N)cc2)c(O)c1`: 5470 nM and 5430 nM.
